Results taken from ChEMBL document CHEMBL1155789, “Design, synthesis, and evaluation of 3C protease inhibitors as anti-enterovirus 71 agents” (Bioorg Med Chem, 2008).
The source made the active and inactive calls. The rule behind the calls is not given here.

Key:
Enterovirus A71 [1] = assay: Antiviral activity against Human enterovirus 71 in human rhabdomyosarcoma cells assessed as virus-induced cell death after 72 hrs; type: functional, organism-based; conditions: Enterovirus A
How it was run: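 RD cells seeded at 1.1×10^5 cells/mL in DMEM with 10% FBS, grown 24-30 h at 37 °C to about 90% confluence. Virus (100 TCID50) mixed with test compound was adsorbed 1 h at 35 °C, then overlaid with DMEM, 2% FBS, 0.1% DMSO for 72 h at 35 °C. Formaldehyde fixation, crystal violet stain, A570. EC50 is 50% reduction of virus-induced cell death versus virus control. Triplicate, at least twice.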

RD [2] = assay: Cytotoxicity against human RD cells; type: cell-based
[3] = Selectivity index, ratio of CC50 for human RD cells to EC50 for Human enterovirus 71; type: toxicity, cell-based; conditions: for selectivity ratio: RD cells, read-out: Ratio CC50/EC50
[4] = Inhibition of Human enterovirus 71 TW/2231/98 recombinant protease 3C expressed in Escherichia coli JM109 competent cells; set-up: species or system Enterovirus A71
How it was run: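 His-tagged EV71 3C protease expressed in E. coli […] and purified on Ni–NTA. Fluorescence read at 538 nm with excitation at 355 nm. Initial velocities over the first 5 min were plotted against inhibitor concentration and fitted to a hyperbolic activity equation to give IC50.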

Enterovirus A71 [5] = assay: (§1) Inhibition of Human enterovirus 71 TW/2231/98 recombinant protease 3C expressed in Escherichia coli JM109 competent cells by time dependent assay
How it was run: (§2)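 Time-dependent inactivation: 0.5 μM 3C protease incubated with 1–10 μM inhibitor in the fluorogenic peptide assay (10 mM MES pH 6.5, 25 °C). Activity loss versus incubation time was fitted to a single exponential to give kobs. Half-life (ln2/kobs) was replotted against reciprocal inhibitor concentration to give kinact and Ki.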

[6] = as §1; set-up: species or system Enterovirus A71; how it was run: as §2
RD [7] = assay: Inhibition of Human enterovirus 71 TW/2231/98 recombinant protease 3C in human RD cells at 0.01 to 1 uM after 48 hrs by Western blotting; type: cell-based; conditions: Enterovirus A71
How it was run: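 Confluent RD cells in DMEM with 10% fetal calf serum were infected with EV71 TW/2231/98 at MOI 0.01 with or without compound at 0.01–1 μM. After 48 h, total lysates were run on 12% SDS–PAGE and blotted with mouse monoclonal anti-3C and anti-β-actin antibodies. Detection used an HRP anti-mouse secondary (1:2000) and ECL.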

Echovirus E9 = assay: Antiviral activity against Human echovirus 9; type: functional, organism-based; conditions: Enterovirus B
Echovirus E6 = assay: Antiviral activity against Human echovirus 6; type: functional, organism-based; conditions: Enterovirus B

| SMILES | EC50 (Enterovirus A71 [1]) | CC50 (RD [2]) | IC50 [4] | also measured |
| --- | --- | --- | --- | --- |
| CN(C)c1ccc(/C=C/C(=O)N[C@@H](Cc2ccccc2)C(=O)N[C@H](C=O)C[C@@H]2CCNC2=O)cc1 | 0.018 µM | > 25 µM | < 0.5 µM | selectivity ratio [3]: > 1000 |
| Cc1cc(/C=C/C(=O)N[C@@H](Cc2ccccc2)C(=O)N[C@H](C=O)C[C@@H]2CCNC2=O)no1 | 0.94 µM | > 25 µM | < 0.5 µM | – |
| CCOC(=O)/C=C/[C@H](C[C@@H]1CCNC1=O)NC(=O)[C@H](Cc1ccccc1)NC(=O)/C=C/c1ccc2c(c1)OCO2 | 1.8 µM | > 25 µM | 10.6 µM | – |
| CCOC(=O)/C=C/[C@H](C[C@@H]1CCNC1=O)NC(=O)[C@H](Cc1ccccc1)NC(=O)OC(C)(C)C | > 20 µM | – | > 20 µM | – |
| O=C[C@H](C[C@@H]1CCNC1=O)NC(=O)[C@H](Cc1ccccc1)NC(=O)/C=C/c1ccc2c(c1)OCO2 | 0.16 µM | > 25 µM | < 0.5 µM | – |
| CCOC(=O)/C=C/[C@H](C[C@@H]1CCNC1=O)NC(=O)[C@H](Cc1ccccc1)NC(=O)/C=C/c1ccc(N(C)C)cc1 | 2.9 µM | 21.4 µM | 8.2 µM | Kinact (Enterovirus A71 [5]): 0.077 min⁻¹; Ki [6]: 2.6 µM |
| O=C[C@H](C[C@@H]1CCNC1=O)NC(=O)[C@H](Cc1ccccc1)NC(=O)/C=C/c1ccc(Cl)cc1F | 0.007 µM | 5.1 µM | < 0.5 µM | Ratio CC50/EC50 ([3]; rd): 714 |
| CCOC(=O)/C=C/[C@H](C[C@@H]1CCNC1=O)NC(=O)[C@H](Cc1ccccc1)NC(=O)/C=C/c1ccccc1 | 1.3 µM | 8 µM | 10 µM | – |
| Cc1ccc(/C=C/C(=O)N[C@@H](Cc2ccccc2)C(=O)N[C@H](C=O)C[C@@H]2CCNC2=O)cc1 | 0.026 µM | > 25 µM | < 0.5 µM | selectivity ratio [3]: > 1000; Activity (RD [7]): Active |
| O=C[C@H](C[C@@H]1CCNC1=O)NC(=O)[C@H](Cc1ccccc1)NC(=O)OCc1ccccc1 | 0.031 µM | 23.6 µM | < 0.5 µM | – |
| CCOC(=O)/C=C/[C@H](C[C@@H]1CCNC1=O)NC(=O)[C@@H](CC(=O)[C@@H](NC(=O)c1cc(C)on1)C(C)C)Cc1ccc(F)cc1 [RUPINTRIVIR] | – | – | – | EC50 (Echovirus E9): 0.015 µM; EC50 (Echovirus E6): 0.043 µM |
| O=C[C@H](C[C@@H]1CCNC1=O)NC(=O)[C@H](Cc1ccccc1)NC(=O)/C=C/c1ccccc1 | 0.096 µM | > 25 µM | < 0.5 µM | – |
